Experimental data reported in ChEMBL document CHEMBL4765263, “Design, synthesis, biological evaluation of 6-(2-amino-1H-benzo[d]imidazole-6-yl)quinazolin-4(3H)-one derivatives as novel anticancer agents with Aurora kinase inhibition” (Eur J Med Chem, 2020).

Key:
PC-3 = experiment: Cytotoxicity against human PC-3 cells assessed as reduction in cell viability incubated for 72 hrs by MTT assay; format: functional, cell-based; conditions: PC-3, 72 h
Summary of the method: (§1)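 MTT viability assay. Cells kept in DMEM with 10% FBS at 37 °C and 5% CO2. Seeded at 5×10^3 cells per well and exposed to a range of compound concentrations from 20 mM DMSO stocks. IC50 is the mean of triplicate measurements.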

MDA-MB-231 = experiment: Cytotoxicity against human MDA-MB-231 cells assessed as reduction in cell viability incubated for 72 hrs by MTT assay; format: functional, cell-based; conditions: MDA-MB-231, 72 h; summary of the method: as §1
SH-SY5Y = experiment: Cytotoxicity against human SH-SY5Y cells assessed as reduction in cell viability incubated for 72 hrs by MTT assay; format: functional, cell-based; summary of the method: as §1
[1] = Solubility of compound in water; format: physicochemical; conditions: buffer

With `CN(C)C(=O)Nc1nc2ccc(-c3ccc4ncn(CCN5CCOCC5)c(=O)c4c3)cc2[nH]1` the IC50 (PC-3) was 6.45 µM, the IC50 (MDA-MB-231) was 4.85 µM and the IC50 (SH-SY5Y) was 3.92 µM. The solubility [1] was “Soluble”.

With `CCS(=O)(=O)Nc1nc2ccc(-c3ccc4ncn(C)c(=O)c4c3)cc2[nH]1` the IC50 (PC-3) was greater than 20 µM, the IC50 (MDA-MB-231) was greater than 20 µM and the IC50 (SH-SY5Y) was greater than 20 µM.

Compound `O=C(Nc1nc2ccc(-c3ccc4ncn(CCN5CCOCC5)c(=O)c4c3)cc2[nH]1)C1CC1` has an IC50 (PC-3) of 11.2 µM, an IC50 (MDA-MB-231) of 1.61 µM and an IC50 (SH-SY5Y) of 7.33 µM.

Compound `CCC(=O)Nc1nc2ccc(-c3ccc4nc(CN5CCN(C(=O)CC)CC5)n(C)c(=O)c4c3)cc2[nH]1` has an IC50 (PC-3) greater than 20 µM, an IC50 (MDA-MB-231) greater than 20 µM and an IC50 (SH-SY5Y) of 5.49 µM.

`CCN(CC)C(=O)Nc1nc2ccc(-c3ccc4ncn(CCN5CCOCC5)c(=O)c4c3)cc2[nH]1` gave an IC50 (PC-3) of 8.13 µM, an IC50 (MDA-MB-231) of 1.76 µM and an IC50 (SH-SY5Y) of 2.52 µM. For the same compound, the solubility [1] was “Soluble”.
